In the library only some 3% were active in any assay of this set; here they are far more common.
TMEM16A inh: blocks the mouse calcium-activated chloride channel TMEM16A. Q8BHY3. HEK293 TMEM16A/YFP iodide influx fluorescence, ionomycin. normalized B-score (activity score, 25-100; higher = stronger inhibition) at 10 µM. 310,000 tested, 1.2% active;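 active = ratio plate-corrected score three or more library SD toward inhibition, starting fluorescence score within five deviations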;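 also: score derived from kinetic fluorescence span divided by baseline fluorescence per well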
SR-BI DiI-HDL act: SR-BI HDL lipid transfer activation; CHO ldlA[mSR-BI] cells, DiI-HDL uptake fluorescence, 3 h; 100 = double the neutral-control signal; activation, % at 12.5 µM; 320,000 tested, 0.096% active; AID 504775;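 active = mean replicate activation of at least 60% and every replicate at or above 60%; inconclusive = mean or all-replicate condition met, but not both; inactive = mean below 60% and not all replicates reaching 60%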;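 also: 0% = median plate neutral-control signal and 100% = twice that signal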
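Material: SR-BI-overexpressing, LDLR-lacking CHO cells; schedule: compound exposure 3 h, 37 °C; reagent: DiI-labelled HDL at 10 µg/mL final; technique: bottom-read fluorescence, 550/595 nm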
SR-BI HDL uptake: inhibitors of mouse SR-BI mediated HDL lipid uptake. AID 488896. inhibition, % at 12.5 µM. 320,000 tested, 0.96% active. Q61009. ldlA[mSR-BI] CHO cells, DiI-HDL uptake fluorescence, 3 h;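 active = mean replicate inhibition of at least 70% and a set share of replicates each scoring 70 or more; inconclusive = meets just one of the two criteria; inactive = fails both criteria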;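 also: 0% = median of neutral control wells and 100% = median of positive control wells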
DNA FID counter: counter-screen for HCV NS3 helicase inhibitors: DNA intercalator displacement; inhibition, % at 7.9 µM; DNA fluorescent intercalator displacement, fluorescence; AID 1845; 290,000 tested, 0.17% active; in the data active = inhibition above about 37%;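 also: 0% = vehicle and 100% = reference compound; higher means more ethidium bromide displaced from hairpin DNA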
Kir21 block: blocks the mouse Kir2.1 inward-rectifier potassium channel; P35561; HEK293-Kir2.1, FluxOR thallium flux fluorescence; active compounds read low; B-score at 10 µM; 310,000 tested, 0.85% active; AID 1672;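 active = fluorescence ratio B-score at or below minus 3 SD of library scores, with starting-brightness B-score within 2 SD, cut at about -4.2 in these data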;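 also: channel flux triggered by added potassium and thallium sulfate stimulus; B-score of peak minus minimum fluorescence over baseline after thallium stimulus; more negative B-score means stronger Kir2.1 block with less thallium influx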
Target sequence (P35561 whole entry, looked up): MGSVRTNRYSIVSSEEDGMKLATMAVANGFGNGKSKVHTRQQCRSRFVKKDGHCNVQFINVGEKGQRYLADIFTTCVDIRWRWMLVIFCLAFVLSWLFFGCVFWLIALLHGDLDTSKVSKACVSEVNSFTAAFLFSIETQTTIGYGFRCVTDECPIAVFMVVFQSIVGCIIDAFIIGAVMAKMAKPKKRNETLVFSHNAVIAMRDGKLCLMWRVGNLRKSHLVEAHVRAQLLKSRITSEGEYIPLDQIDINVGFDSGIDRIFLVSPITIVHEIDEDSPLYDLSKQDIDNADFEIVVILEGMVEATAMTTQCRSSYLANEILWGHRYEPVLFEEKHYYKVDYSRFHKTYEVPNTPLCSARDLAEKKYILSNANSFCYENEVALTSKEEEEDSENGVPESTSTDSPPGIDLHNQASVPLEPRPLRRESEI
TMEM16A act: activates or potentiates the mouse TMEM16A chloride channel | B-score at 10 µM | Q8BHY3 | 340,000 tested, 0.3% active | HEK293 TMEM16A/YFP-H148Q/I152L, iodide quench fluorescence; active compounds read low;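 active = fluorescence-ratio B-score plate-corrected deviation score at least 3 library SD below zero, with starting fluorescence score within 5 deviations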;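 also: channel opened by trigger with iodide after compound preincubation; score built on the fluorescence ratio of max minus min over baseline; more negative score means more quench and so TMEM16A activation or potentiation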
* marks the source's active call; other numbers are inactive results; i = inactive; ? = inconclusive; . = no result given.

SMILES	TMEM16A inh	SR-BI DiI-HDL act	SR-BI HDL uptake	DNA FID counter	Kir21 block	TMEM16A act
COc1ccc(Cn2c(O)c(C=NCCN3CCOCC3)c(=O)[nH]c2=O)cc1	i	19.6	-19.6	-5.8	0	i
O=S(=O)(c1ccc(F)cc1)N1CCCCC1c1cccnc1 (configuration not stated)	i	15.9	-2.8	-6.0	-4.87*	i
N[C@@H](Cc1c[nH]c2ccccc12)c1nnc(SCc2ccc(Cl)cc2)o1	i	8.7	-8.7	-3.1	-5.22*	i
CN1CCC(N(C)c2nc(-c3ccccc3)nc3ccccc23)CC1	i	-8.8	8.8	62.9*	-0.98	i
Cc1ccc2[nH]c3c(c2c1)CN(C(=O)CN1C[C@H]2C[C@@H](C1)c1cccc(=O)n1C2)CC3	i	17.2	-17.2	-27.8	1.21	i
O=S(=O)(c1ccc(Cl)cc1)N1CCCCC1c1cccnc1 (configuration not stated)	i	16.3	-16.3	5.5	-8.96*	i
CCCn1c(C)c(C(=O)c2cccc3ccccc23)c2ccccc21	i	-82.3	82.3*	.	.	i
CN1C(=O)C(=Cc2ccccc2OCc2ccccc2Cl)C(=O)N(C)C1=O	i	-19.1	19.1	-2.3	-2.96	i
CCN(CC)C(=O)c1ccc(NC(=O)c2cccc(F)c2)cc1	i	-32.0	32.0	-18.7	0.91	i
CCCCCCC[n+]1ccc(-c2cc[n+](CCCCCCC)cc2)cc1	i	-12.9	12.9	54.8*	0.96	i
Cc1ccc(NC(=O)CN2C(=O)CN=C(c3ccccc3)c3cc(Cl)ccc32)cc1	i	-32.9	32.9	-31.9	-0.46	i
C[N+](C)(C)CC1CCCC(C[N+](C)(C)C)C1=O (configuration not stated)	.	21.2	-21.2	.	.	i
CC(=O)N1N=C(c2cccnc2)OC1c1ccccc1Cl (configuration not stated)	i	14.1	-14.1	-3.9	-2.79	i
CCCCn1c(=O)c(C(=O)Nc2cnccn2)c(O)c2ccccc21	100*	.	.	-2.6	0.03	.
NC(=O)CS(=O)C(c1ccccc1)c1ccccc1 (configuration not stated)	.	.	.	0.3	.	.
CCOC(=O)c1c(C)n(Cc2ccccc2)c2ccc(OCC(O)Cn3nc(C)nc3C)cc12 (configuration not stated)	i	1.4	-1.4	-27.1	-0.05	i
C=CCCC1(C(C)C)C(=O)NC(=S)NC1=O	.	3.7	-3.7	.	.	i
CC(=O)c1cn(Cc2ccccc2F)c2ccccc12	.	12.0	-12.0	-11.0	2.12	i
C[n+]1c(-c2ccccc2)cc(-c2ccc(O)cc2)cc1-c1ccccc1	i	-54.0	54.0	5.4	-0.46	i
O=[N+]([O-])c1ccccc1-c1cc(-c2ccccc2)cc(-c2ccccc2)[n+]1Cc1ccccc1Cl	i	.	.	.	-9.13*	.
CCC(C#N)(CC)P(=S)(c1ccccc1)c1ccccc1	i	63.2*	-63.2	-6.3	-3.21	i
CC1C(c2ccccc2)OC(=O)N1C (configuration not stated)	.	21.1	-21.1	.	.	i
CC(C)n1c(O)c(C2c3cc(Cl)ccc3Oc3[nH]c(=O)n(C(C)C)c(=O)c32)c(=O)[nH]c1=O (configuration not stated)	.	9.4	-9.4	-9.2	-4.32*	i
CC1=CC2/C=C(\C)CCC(O)C(O)/C=C/C(=O)C23C(=O)NC(CC(C)C)C3C1C (configuration not stated)	i	-19.8	19.8	-39.0	-7.11*	i
CN(C)CC#CCC(O)(c1ccccc1)C1CCCC1 (configuration not stated)	i	15.5	-15.5	12.4	-1.15	i
SMILES	TMEM16A inh	SR-BI DiI-HDL act	SR-BI HDL uptake	DNA FID counter	Kir21 block	TMEM16A act
Brc1ccc2c(c1)C(OC1CN3CCC1CC3)c1ccccc1CS2 (configuration not stated)	i	-9.8	9.8	21.3	-8.91*	i
COc1ccc(CCNCc2ccc(SC)cc2)cc1	i	.	.	8.9	-5.54*	.
C[C@H]1OC[C@@H](C[N+](C)(C)C)O1	i	-8.0	9.9	-2.3	-0.33	-12.6*
O=C1C2CCCN2C(c2cccc(Cl)c2)N1c1ccccn1 (configuration not stated)	i	-7.8	7.8	38.0*	0.63	i
CC(C)OS(C)(=O)=O	.	18.1	-18.1	.	.	i
CC1=C(N2CC2)C(=O)C(CO)=C(N2CC2)C1=O	.	3.1	-3.1	.	.	i
CN=C1CN(O)C(c2ccccc2)=c2cc(Cl)ccc2=N1	i	-8.4	8.4	.	-0.06	i
O=[N+]([O-])c1ccc(C(=Nc2ccccc2)N2CC2)cc1	.	-9.1	9.1	.	.	i
CCOc1cc(CNC(C)C(O)c2ccccc2)cc(Cl)c1OCC (configuration not stated)	i	-11.0	11.0	28.1	-5.58*	i
O=C(NN=Cc1ccc(N(CCCl)CCCl)cc1Cl)c1cccnc1	.	-80.2	80.2*	.	.	i
COC(=O)C1=C(c2ccccc2OCc2ccccc2)C[C@@H]2CC[C@H]1N2C(=O)NCCOc1ccc(OC)cc1	.	-25.2	25.2	.	.	i
CCOc1cc(CNCCc2c[nH]c3ccccc23)cc(Cl)c1OCC	i	27.2	-27.2	10.5	-7.58*	i
c1ccc2c(c1)CSc1ccccc1C2C1=NCCN1 (configuration not stated)	i	35.8	-35.8	3.8	0.54	i
CCN(CC)c1ccc(N=Cc2c(O)n(-c3ccccc3C)c(=O)[nH]c2=O)cc1	i	-19.3	19.3	-14.4	-1.15	i
COc1cc([C@@H]2c3cc4c(cc3[C@@H](OC)[C@H]3COC(=O)[C@H]23)OCO4)cc(OC)c1O	i	-4.8	4.8	.	1.21	i
O=C1NC(=O)N(c2ccccc2F)C(=O)/C1=C/c1ccc(Sc2nc3ccccc3[nH]2)o1	i	-2.9	2.9	-73.5	.	i
C=C1C(=O)O[C@@H]2C[C@@H](C)[C@@H]3C=CC(=O)[C@@]3(C)[C@@H](O)[C@H]12	i	-26.9	26.9	.	-4.33*	i
CCCCCn1c(=O)c(C(=O)Nc2ccccc2Cl)c(O)c2ccccc21	i	-92.8	92.8*	-2.1	0.72	i
OC(CN1CCOCC1)c1csc2ccccc12 (configuration not stated)	i	-6.9	6.9	.	-1	i
CC(NCc1ccc(Cl)c(Cl)c1)C(O)c1ccccc1 (configuration not stated)	i	17.8	-17.8	11.4	-4.6*	i
CC(NCc1ccccc1C(F)(F)F)C(O)c1ccccc1 (configuration not stated)	i	26.7	-26.7	13.1	1.62	i

Source: PubChem BioAssay
